The values that follow come from ChEMBL document CHEMBL1145993, “Pyrazole derivatives as partial agonists for the nicotinic acid receptor” (J Med Chem, 2003).

For test [1], the species on record is Rattus norvegicus. Description: Potency required for stimulation of [35S]GTP gamma-S binding to rat spleen was determined. In kind it is functional, organism-based.
The species entered for test [2] is Rattus norvegicus. Nature of the test: G protein activation was measured by stimulation of [35S]GTP gamma-S binding to rat adipocyte membranes. Type of test: functional.
The species entered for test [3] is Rattus norvegicus. Nature of the test: Relative intrinsic activity in stimulation of [35S]GTP gamma-S binding to rat adipocyte was determined. In kind it is functional. The procedure, abridged: (§1)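 Relative intrinsic activity is maximal stimulation of [35S]GTPγS binding (0.2 nM) as a percentage of the maximum given by nicotinic acid, which is set at 100%. Rat membranes (adipocyte for line 3, spleen for line 4) at 1 to 1.5 µg protein were incubated 90 min at 25 °C with 10 µM GDP and 100 mM NaCl, then filtered. Values are arithmetic mean ± SEM.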

For test [4], the species on record is Rattus norvegicus. Nature of the test: Relative intrinsic activity in stimulation of [35S]GTP gamma-S binding to rat spleen was determined. In kind it is functional. The procedure, abridged: as §1

As for `O=C(O)c1cccnc1` [NIACIN], the half-maximal effective concentration (EC50) in the test filed under Rattus norvegicus [1] was determined as 0.74 µM; in the test listed under Rattus norvegicus [2], 1.7 µM. Besides, the RIA in the test filed under Rattus norvegicus [3] and in the test filed under Rattus norvegicus [4] was 100% each time.

As for `O=C(O)c1n[nH]c2c1CCC2`, the EC50 in the test listed under Rattus norvegicus [1] came to 6.97 µM; in the test filed under Rattus norvegicus [2], 6.44 µM. Further, the RIA is listed as 51.7% in the test listed under Rattus norvegicus [3] and 55.9% in the test filed under Rattus norvegicus [4].

Turning to `CCCCc1cc(C(=O)O)n[nH]1`, the EC50 is 2.26 µM in the test listed under Rattus norvegicus [1] and 4.12 µM in the test listed under Rattus norvegicus [2]. Also, the RIA worked out at 75.7% in the test listed under Rattus norvegicus [3] and 80.7% in the test filed under Rattus norvegicus [4].

Consider `O=C(O)c1cc(Cc2ccccc2)n[nH]1`, for which the EC50 worked out at 86.9 µM in the test listed under Rattus norvegicus [1] and 70.7 µM in the test listed under Rattus norvegicus [2]. The RIA is recorded as 52.4% in the test filed under Rattus norvegicus [3] and 50.3% in the test listed under Rattus norvegicus [4].

With `O=C(O)c1cc[nH]n1`, the EC50 in the test filed under Rattus norvegicus [1] amounted to 21.5 µM; in the test listed under Rattus norvegicus [2], 16 µM. Besides, the RIA in the test listed under Rattus norvegicus [3] worked out at 78.5%; in the test filed under Rattus norvegicus [4] it was 85.3%.

Regarding `CC(C)c1cc(C(=O)O)n[nH]1`, the figures for the EC50 in the test listed under Rattus norvegicus [1] and in the test listed under Rattus norvegicus [2] were 21.8 µM and 13.7 µM, respectively. Besides, the RIA in the test filed under Rattus norvegicus [3] amounted to 49.2%; in the test filed under Rattus norvegicus [4], 67.7%.

For `O=C(O)c1n[nH]c2c1CCCC2`, the results for the EC50 in the test listed under Rattus norvegicus [1] and in the test listed under Rattus norvegicus [2] were 64.6 µM and 85.1 µM, respectively. Also, the RIA in the test filed under Rattus norvegicus [4] was found to be 47.2%.

As to `CCCc1cc(C(=O)O)n[nH]1`, the concentration for a half-maximal effect (EC50) in the test filed under Rattus norvegicus [1] was found to be 5.09 µM; in the test listed under Rattus norvegicus [2] it was 6.1 µM. Besides, the results for the RIA in the test listed under Rattus norvegicus [3] and in the test listed under Rattus norvegicus [4] were 53.5% and 69.9%, respectively.

`O=C(O)c1cc(Cc2cccc(Cl)c2)n[nH]1` had an EC50 in the test listed under Rattus norvegicus [2] of 46.6 µM. This compound also gave an RIA in the test listed under Rattus norvegicus [3] of 39.4%.
